Consider 29 compounds from ChEMBL document CHEMBL1155456, “Thiadiazole carbamates: potent inhibitors of lysosomal acid lipase and potential Niemann-Pick type C disease therapeutics” (J Med Chem, 2010).

Calls of active or inactive are those of the source.

Data set [1] deals with T1, Lysosomal acid lipase/cholesteryl ester hydrolase (Homo sapiens) (UniProt P38571).
T1 sequence (whole entry): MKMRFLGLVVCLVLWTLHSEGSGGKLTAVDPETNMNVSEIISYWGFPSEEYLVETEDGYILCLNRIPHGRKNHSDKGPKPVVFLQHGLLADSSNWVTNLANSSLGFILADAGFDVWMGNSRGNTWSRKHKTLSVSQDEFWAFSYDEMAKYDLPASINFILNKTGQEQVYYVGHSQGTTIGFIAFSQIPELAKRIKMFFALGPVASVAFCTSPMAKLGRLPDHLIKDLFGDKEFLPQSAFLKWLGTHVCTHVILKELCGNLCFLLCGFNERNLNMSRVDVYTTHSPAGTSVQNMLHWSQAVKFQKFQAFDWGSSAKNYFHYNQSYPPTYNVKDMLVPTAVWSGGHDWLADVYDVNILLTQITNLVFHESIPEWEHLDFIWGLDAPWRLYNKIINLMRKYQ
As to the kind of experiment: Inhibition of human LAL at 10 uM after 30 mins by fluorescence assay.

A short description of data set [2]: Cytotoxicity against human GM03123 cells at 10 uM. The data set is classed as cell-based.
Data set [3] can be described thus: Cytotoxicity against human GM05659 cells at 10 uM. The class given is cell-based.
For data set [4], the target named is T1, Lysosomal acid lipase/cholesteryl ester hydrolase (Homo sapiens). In words: Inhibition of human LAL assessed as enzyme decarbamoylation rate constant at 10 uM after 30 mins by fluorescence assay. Summed up:
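Purified human LAL carbamoylated with 10 μM compound for 30 min, then diluted 250× to 40 nM with 125 μM 4-methylumbelliferyl oleate. Run at 37 °C, pH 5.5 acetate buffer with Tween and Triton X-100; fluorescence read every 10 min for 2 h. k3 from linear regression of ln(fraction inhibited) vs time; mean ± SEM of 4 experiments.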

Data set [5] concerns the target T2, Lysosomal acid lipase/cholesteryl ester hydrolase (Homo sapiens, UniProt P38571).
T2 sequence (P38571 whole entry): T1 sequence (whole entry)
As to the kind of experiment: Inhibition of human LAL after 30 mins by fluorescence assay. In a few lines:
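Purified recombinant human LAL (1 mU/ml final) with threefold serial compound dilutions in 200 mM sodium acetate pH 5.5, 0.02% Tween-20, 30 min at 37 °C. 125 μM (final) 4-methylumbelliferyl oleate in Triton X-100 added; fluorescence (ex 355/em 450) read after 1 h at 37 °C. IC50 from rectangular-hyperbola fit of normalized activity; mean ± SEM of 3 independent experiments.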

Data set [6] has as its target T1, Lysosomal acid lipase/cholesteryl ester hydrolase (Homo sapiens). In words: Inhibition of LAL in human GM05659 cell lysate assessed as reduction in lysosomal storage organelle cholesterol level at 0.1 to 10 uM treated for 3 days measured after 1 day of compound withdrawal by bicinchoninic acid assay. Summed up:
(§1)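 Human fibroblasts in MEM with 10% FBS, exposed to compound 3–4 days (withdrawal variant: 3 days treatment, then 1 day compound-free). Cells PBS-washed, rinsed in 150 mM sodium acetate pH 5.5, lysed in 1% Triton X-100 for 30 min at 37 °C. 1 mM (final) 4-methylumbelliferyl oleate added; fluorescence activity normalized to protein by bicinchoninic acid assay.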

Data set [7] has the same target. In words: Inhibition of LAL in human GM05659 cell lysate assessed as reduction in lysosomal storage organelle cholesterol level at 0.1 to 10 uM after 4 days by bicinchoninic acid assay. In a few lines: as §1
Data set [8] has the same target. As to the kind of experiment: Inhibition of LAL in intact human GM03123 cells assessed as reduction in lysosomal storage organelle cholesterol level at 10 uM after 3 days by filipin LSO assay. The class given is cell-based. In a few lines:
(§2)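 Fibroblasts in MEM with 10% FBS treated 3 days, stained with filipin or LipidTOX green, imaged by automated fluorescence microscopy. After background correction, integrated thresholded fluorescence within lysosomal storage organelles was normalized to total cell area defined by low-threshold filipin signal.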

The target is the same in data set [9]. In words: Inhibition of human LAL at 833 nM by fluorescence assay. The note with it: TDE = time-dependent effect. Summed up:
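Purified human LAL pre-incubated with compound at 833 nM for varying times at 37 °C (500 nM final in assay). Reaction started with 125 μM (final) 4-methylumbelliferyl oleate, followed 30 min at 37 °C. Normalized to DMSO control; mean ± SEM of 2 experiments, 12 wells per condition.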

The target is the same in data set [10]. As to the kind of experiment: Inhibition of LAL in intact human GM05659 cells assessed as increase in neutral lipid accumulation in lysosomal storage organelle at 10 uM after 3 days by lipidTox green staining-based fluorescence microscopy. The class given is cell-based. In a few lines: as §2
Data set [11] has the same target. In words: Competitive inhibition of human LAL preincubated for 30 mins by Lineweaver-Burke plot analysis. In a few lines: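 Purified recombinant human LAL pre-incubated with inhibitor 30 min at 37 °C; reaction started with 4-methylumbelliferyl oleate at various concentrations, monitored 45 min. Concentrations are final. Lineweaver-Burk plots fitted by linear regression; two independent experiments, 6–8 wells per treated condition.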

`Oc1nsnc1N1CCOCC1`: the inhibition result in [1] was “inactive”. In addition, the Activity entry in data set [2] and in data set [3] was “Non-toxic” each time.

As for `COC(=O)C(C)c1nsnc1N1CCOCC1` (racemic), in data set [1], the inhibition result was “Active”. In addition, the Activity result in data set [2] and in data set [3] was “Non-toxic” throughout.

For `CC(C)(C)C(=O)Cc1nsnc1N1CCOCC1`, the inhibition entry in data set [1] is “inactive”. For the same compound, the Activity entry in [2] and in [3] was “Non-toxic” in each case.

On to `O=C(Oc1nsnc1N1CCCC1)N1CCCCC1`, for which the Activity in data set [4] was 0.0007 min⁻¹; in data set [2] it was “Non-toxic”; in data set [3] it was “Non-toxic”. In data set [5], this compound had a 50% inhibitory concentration (IC50) of 496 nM. Moreover, the inhibition result in data set [6] and in [7] was “Active” in each case.

As to `COC(N)=O`, in data set [1], the inhibition entry is “inactive”.

Turning to `O=C(Oc1nsnc1N1CCOCC1)N1CCOCC1`, the Activity in data set [4] is 0.0043 min⁻¹; in data set [2] it was “Non-toxic”; in [3], “Non-toxic”. In data set [5], the concentration for half-maximal inhibition (IC50) stood at 492 nM. In addition, the inhibition result in [8] and in [10] was “inactive” in each case. Further, the inhibition entry in data set [9] is “tde”. Moreover, in data set [7], the inhibition entry was “Active”.

As for `Oc1nsnc1N1CCCCCC1`, the inhibition entry in data set [1] was “inactive”. The Activity entry in data set [2] and in data set [3] was “Non-toxic” throughout.

Regarding `O=C(Oc1nsnc1N1CCCC1)N1CCOCC1`, the Activity in [4] is 0.0037 min⁻¹; in [2] it was “Non-toxic”; in data set [3], “Non-toxic”. Also, the IC50 in [5] amounted to 473 nM. Also, in [9], the inhibition result is “tde”. Further, the inhibition entry in data set [7] was “Active”.

For `CN(C)C(=O)Oc1cccc([N+](C)(C)C)c1`, in [1], the inhibition result is “inactive”.

For the compound `Oc1nsnc1N1CCCC1`, the inhibition entry in [1] is “inactive”. Further, the Activity entry in [2] and in data set [3] was “Non-toxic” throughout.

As to `O=C(Oc1nsnc1N1CCCCC1)N1CCOCC1`, the Activity in [4] is 0.003 min⁻¹; in data set [2], “Non-toxic”; in [3], “Non-toxic”. For the same compound, the inhibition entry in data set [11] and in [7] was “Active” throughout. Further, it took 68 nM to reach half-maximal inhibition in data set [5] (IC50). In data set [9], the inhibition result is “tde”.

`CN1CCC(OC(=O)Nc2ccc(F)cc2)CC1`: the inhibition entry in [1] is “inactive”.

Turning to `CC(C(=O)c1ccccc1)c1nsnc1N1CCOCC1` (racemic), in [1], the inhibition result was “inactive”. The Activity result in data set [2] and in [3] was “Non-toxic” in each case.

Turning to `O=C(Oc1nsnc1N1CCOCC1)N1CCCCC1`, the Activity was 0.0016 min⁻¹ in [4], “Non-toxic” in data set [2] and “Non-toxic” in data set [3]. In [5], 424 nM corresponded to half-maximal inhibition (IC50). In addition, the inhibition entry in data set [9] was “tde”. Moreover, the inhibition entry in [7] was “Active”.

As for `O=C(Cc1nsnc1N1CCOCC1)N1CCOCC1`, in data set [1], the inhibition entry was “inactive”. In addition, the Activity entry in [2] and in data set [3] was “Non-toxic” each time.

Regarding `Oc1nsnc1N1CCCCC1`, the inhibition entry in data set [1] was “inactive”. Besides, the Activity entry in data set [2] and in data set [3] was “Non-toxic” throughout.

`O=C(Oc1nsnc1N1CCCCC1)N1CCCCC1`: the Activity is 0.001 min⁻¹ in data set [4], “Non-toxic” in data set [2] and “Non-toxic” in [3]. The compound further had an IC50 in [5] of 152 nM. In addition, the inhibition entry in [6], in data set [8], in [7] and in data set [10] was “Active” each time. Further, in data set [9], the inhibition entry is “tde”.

Turning to `CNC(=O)Oc1ccc2c(c1)[C@]1(C)CCN(C)[C@@H]1N2C`, the inhibition result in data set [1] was “inactive”.

As for `COC(=O)C(C)(C)c1nsnc1N1CCOCC1`, in [1], the inhibition result was “inactive”. For the same compound, the Activity entry in [2] and in data set [3] was “Non-toxic” throughout.

Regarding `O=C(Cc1nsnc1N1CCOCC1)c1ccccc1`, in data set [1], the inhibition result was “inactive”. The Activity entry in data set [2] and in data set [3] was “Non-toxic” in each case.

Take `CCOC(=O)Cc1nsnc1N1CCOCC1`: in [1], the inhibition entry was “inactive”. The Activity result in data set [2] and in data set [3] was “Non-toxic” each time.

Take `NCCCCCCNC(=O)OCc1ccccc1`: the inhibition entry in data set [1] was “inactive”.

`CC(C)(C)OC(=O)Cc1nsnc1N1CCCCC1`: the Activity entry in data set [2] and in [3] was “Non-toxic” in each case.

On to `O=C(Oc1nsnc1N1CCCCCC1)N1CCOCC1`, for which the results for the Activity in data set [4], in [2] and in [3] were 0.0042 min⁻¹, “Non-toxic” and “Non-toxic”, respectively. The compound further registered a half-maximal inhibitory concentration (IC50) in data set [5] of 189 nM. Moreover, the inhibition result in data set [9] was “tde”. The inhibition result in data set [7] is “Active”.

With `O=C(Cc1nsnc1N1CCCCC1)N1CCOCC1`, the inhibition entry in data set [1] was “inactive”. Moreover, the Activity result in [2] and in [3] was “Non-toxic” throughout.

Consider `COC(=O)C(CCc1ccccc1)c1nsnc1N1CCOCC1` (racemic), for which the inhibition entry in data set [1] is “inactive”. Moreover, the Activity entry in data set [2] and in [3] was “Non-toxic” each time.

Consider `COc1ccccc1OCC(CO)OC(N)=O` (stereo not given), for which, in [1], the inhibition result is “inactive”.

As for `O=C(Oc1nsnc1N1CCCCCC1)N1CCCCC1`, the Activity is 0.0013 min⁻¹ in data set [4], “Non-toxic” in data set [2] and “Non-toxic” in data set [3]. The compound also displayed a concentration for half-maximal inhibition (IC50) in data set [5] of 300 nM. The inhibition entry in [6] and in data set [7] was “Active” each time. For the same compound, in data set [9], the inhibition result was “tde”.

With `CC(C)(C)OC(=O)Cc1nsnc1N1CCOCC1`, the inhibition result in [1] is “inactive”. The Activity result in [2] and in [3] was “Non-toxic” throughout.

Usually IC50 stands for the concentration needed to halve the response being measured. Low values mean greater potency in that assay, high ones weaker potency in that assay.
